Bioassay records from PubChem.
DAGLB inhibitor = DAGLB lipase inhibitors, primary screen, biochemical, fluorescence, HTS; Diacylglycerol lipase-beta (Homo sapiens), Q8NCG7; hit rate 0.059% among 340,000; HEK293T DAGLB membrane lysate, EnzChek fluorogenic substrate; inhibition, % at 5.17 µM; in the data active = inhibition above about 34%;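 also: 0% = enzyme with vehicle and 100% = wells lacking enzyme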
Target sequence (Q8NCG7 whole entry, looked up): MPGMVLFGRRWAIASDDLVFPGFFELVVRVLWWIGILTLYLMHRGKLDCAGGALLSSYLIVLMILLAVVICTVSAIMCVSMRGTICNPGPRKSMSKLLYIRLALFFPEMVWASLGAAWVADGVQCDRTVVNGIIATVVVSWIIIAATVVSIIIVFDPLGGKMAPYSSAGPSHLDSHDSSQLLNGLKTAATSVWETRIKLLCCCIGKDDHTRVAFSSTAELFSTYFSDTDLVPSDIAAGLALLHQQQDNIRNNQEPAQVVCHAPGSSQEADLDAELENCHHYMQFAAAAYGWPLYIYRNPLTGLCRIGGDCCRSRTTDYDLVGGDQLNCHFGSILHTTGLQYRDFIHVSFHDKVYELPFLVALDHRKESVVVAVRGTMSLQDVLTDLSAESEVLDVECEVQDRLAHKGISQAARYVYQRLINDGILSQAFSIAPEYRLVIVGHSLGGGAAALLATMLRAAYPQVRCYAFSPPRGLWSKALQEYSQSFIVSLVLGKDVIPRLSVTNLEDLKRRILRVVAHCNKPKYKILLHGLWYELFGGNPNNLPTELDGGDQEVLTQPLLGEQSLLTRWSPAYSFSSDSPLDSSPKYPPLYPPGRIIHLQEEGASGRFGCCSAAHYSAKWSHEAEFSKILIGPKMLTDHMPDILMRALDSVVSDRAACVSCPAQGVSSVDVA
Arr AP2 block = inhibitors of beta-arrestin/AP2 binding, primary screen, biochemical, GPCR trafficking, flow cytometry; FITC-arrestin peptide / GST-AP2 beads; AP2 beta2 appendage carries R879A mutation; inhibition, % at 10 µM; beta-arrestin 1 C-terminal peptide binding to AP2 beta2-adaptin appendage (human); hit rate 0.31% among 340,000;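 active = inhibition above a set limit, near 3 SD of compounds lacking own fluorescence, cut at about 54% in these data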;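 also: plate controls were DMSO wells for no effect and 5 µM unlabelled arrestin peptide for full effect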
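System: GST-tagged AP2 beta2-adaptin appendage (R879A) on 4 µm glutathione beads / Reagent: FITC-arrestin peptide, 50 nM / Detection: HyperCyt-sampled flow cytometry, FL1 channel, ex 488/em 535 nm / Timing: 12 min plus 1 h, RT / Buffer or medium: PBS plus Tween 20 (0.05%) and BSA (0.1%)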
OPRM1-OPRD1 inv = inverse agonists of MOR-DOR heterodimerization, primary screen, cell-based, luminescence. Mu-type opioid receptor (Homo sapiens) + Delta-type opioid receptor (Homo sapiens), …. cell-based MOR-DOR heterodimer luminescence, inverse agonism. inhibition, % at 9.3 µM. hit rate 0.21% among 340,000. AID 504357, 2011; in the data active = inhibition above about 22%, passing the limit was not always enough;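 also: 0% = cells with DMSO and 100% = wells without cells with DMSO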
HTR5A ag = HTR5A agonists in luminescence cell assay, primary screen, counter-screen for OPRM1-OPRD1 heterodimer agonist project, full-deck HTS; 5-hydroxytryptamine receptor 5A (Homo sapiens), P47898; cell-based; activation, % at 9.3 µM; hit rate 0.61% among 340,000; AID 504692, 2011; in the data active = activation mostly above about 9.5%, no sharp cut-off; inactive = mostly below about 7.6%;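 also: 0% = cells with vehicle only and 100% = reference agonist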
MOR-DOR ag = agonists of OPRM1-OPRD1 heterodimerization, primary screen, cell-based, luminescence | hit rate 0.3% among 340,000 | AID 504326, 2011 | Mu-type opioid receptor (Homo sapiens) + Delta-type opioid receptor (Homo sapiens), … | cells | activation, % at 9.3 µM;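 also: 0% = vehicle-treated cells and 100% = reference agonist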
HTR5A inv ag = HTR5A inverse agonists in luminescence cell assay, primary screen, counter-screen for OPRM1-OPRD1 heterodimer inverse agonist project, full-deck HTS. AID 504634, 2011. 5-hydroxytryptamine receptor 5A (Homo sapiens), P47898. HTR5A cell line, inverse agonism. hit rate 0.083% among 340,000. inhibition, % at 9.3 µM; in the data active = inhibition mostly above about 23%, no sharp cut-off; inactive = mostly below about 18%;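 also: 0% = cells with DMSO and 100% = no-cell wells with DMSO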
OPRM1-D1 ag cf = agonists of MOR-DOR heterodimerization, confirmation, cell-based, luminescence. shares compounds with MOR-DOR ag. cells, luminescence complementation. activation, % at 9.3 µM. hit rate 45% among 830. AID 504904, 2011;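 also: 0% = vehicle-treated cells and 100% = reference agonist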
HTR5A ag counter = HTR5A agonists in cells, counter-screen for OPRM1-OPRD1 heterodimer agonist project, cell-based, luminescence | shares compounds with MOR-DOR ag | AID 504905, 2011 | hit rate 8% among 830 | activation, % at 9.3 µM | HTR5A agonist counterscreen; in the data active = activation above about 17%;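 also: 0% = vehicle-treated cells and 100% = reference agonist response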
* marks the source's active call; other numbers are inactive results; i = inactive; . = not tested or not shown. Rows were chosen to be rich in hits. Some 1.4% of all compounds tested hit in one or more screens of this group. Rule as the data show it, unless noted: active = activation above about 18%; inactive = the rest.

SMILES | DAGLB inhibitor | Arr AP2 block | OPRM1-OPRD1 inv | HTR5A ag | MOR-DOR ag | HTR5A inv ag | OPRM1-D1 ag cf | HTR5A ag counter
CCn1c(O)c(/C=N/N=C/c2ccc(OC)cc2)c2cc(C3=NNC(=O)CC3)ccc21 | 3 | -5 | 7 | 5 | -1 | 14 | . | .
CC(C)c1ccc(NC(=O)N(CCc2nc3ccccc3[nH]2)C2CCCC2)cc1 | -10 | 4 | -148 | 2 | 25* | -9 | 37* | 0
COc1ccc(C(CNC(=O)c2cccc(NS(=O)(=O)c3ccc(C)c(F)c3)c2)N(C)C)cc1 (stereo unspecified) | -2 | 10 | -363 | -3 | 70* | 7 | 1 | -2
O=C(/C=C/c1cccc([N+](=O)[O-])c1)OCC(=O)N1CCCCC1 | 0 | . | . | . | . | . | . | .
O=C(NCCNC(=O)c1ccc(-c2cc(Cl)ccc2Cl)o1)c1cnccn1 | -4 | . | . | . | . | . | . | .
O=C1CCN(Cc2ccccc2)CCN1[C@H](COc1ccccc1)Cc1ccccc1 | -7 | -6 | -140 | 5 | 25* | 7 | 25* | 2
COc1ccc(C(CNC(=O)c2cncc(Br)c2)N(C)C)cc1 (stereo unspecified) | 0 | 37 | i | -1 | 274* | 3 | 232* | -1
COc1ccc(C(=O)N/C(=C\c2ccc(Cl)cc2)C(=O)NCCN2CCOCC2)cc1 | 5 | . | . | . | . | . | . | .
CCC(c1ccccc1)C(CC)c1cc(O)c(O)c(O)c1 (stereo unspecified) | -1 | 45 | -95 | 1 | 18* | -4 | -1 | -2
CCOC(=O)Cn1nc2oc(=O)c(CCN3CCN(c4ccccc4OC)CC3)c(C)c2c1C | -1 | . | . | . | . | . | . | .
CCN(Cc1ccccc1)S(=O)(=O)c1ccc(C(=O)N(CCCN(C)C)c2nc3c(C)c(C)ccc3s2)cc1 | -12 | -13 | -172 | 6 | 31* | -16 | 41* | 1
CCc1ccc(Nc2n[n+](-c3ccccc3)c(-c3c(Cl)cccc3Cl)s2)cc1 | 20 | 29 | -153 | 12 | 27* | -5 | 73* | 10
O=CC(=Cc1ccccc1)c1ccccc1 | -6 | . | . | . | . | . | . | .
Cc1ccc(S(=O)(=O)N2C[C@H]3C(=O)C[C@@H](c4ccc(Cl)cc4)N(S(=O)(=O)c4ccccc4C)[C@H]3C[C@H]2c2ccc(Cl)cc2)cc1 | -11 | . | . | . | . | . | . | .
CC1CN(C)C(C)c2c1oc1ccc(N)cc21 (stereo unspecified) | 1 | 0 | -373 | -3 | 72* | -12 | 58* | 4
CC[C@@H](C)[C@@H]1CN([C@@H](CN2CCC[C@H]2CN2C(N)=NC[C@H]2C(C)C)C(C)C)C(=N)N1CCc1ccc(Cl)c(Cl)c1 | 3 | -5 | i | -1 | 205* | 4 | 72* | 0
COc1cc(CNc2ccc(O)cc2)cc(Br)c1OCc1ccccc1F | -5 | 19 | -145 | 2 | 28* | -8 | 1 | 0
O=S1(=O)CCN(C2CC2)CC1 | -4 | . | . | . | . | . | . | .
Cn1nc(N)c2ncc(-c3ccc(Cl)cc3)nc21 | -1 | . | . | . | . | . | . | .
Nn1c(-c2ccccc2Cl)nnc1-c1ccccc1Cl | 2 | 12 | -98 | 3 | 18* | -10 | 0 | 5
CC(C)C(=O)NC(C)C(c1cccs1)N1CCN(c2ccccc2)CC1 (stereo unspecified) | -5 | 4 | -177 | 7 | 30* | -29 | 29* | 4
CCN(CC)C(=O)C1=C(C)N(Cc2ccc(F)cc2)C(=O)C(CC(=O)NCC2CCCCC2)C1 (stereo unspecified) | -3 | . | . | . | . | . | . | .
Nc1nc(N)c2cc(S(=O)(=O)c3ccc4ccccc4c3)ccc2n1 | 1 | . | . | . | . | . | . | .
CCOC(=O)C1=C(C)N(Cc2ccccc2)C(=O)NC1c1ccccc1OS(=O)(=O)c1ccccc1[N+](=O)[O-] (stereo unspecified) | 2 | 13 | -380 | -2 | 65* | 6 | 1 | -4
Cc1ccc(OCCSCc2nnc(NC(=O)Nc3cccc(Cl)c3)s2)cc1 | -1 | . | -100 | 5 | 19* | -17 | -2 | 0
SMILES | DAGLB inhibitor | Arr AP2 block | OPRM1-OPRD1 inv | HTR5A ag | MOR-DOR ag | HTR5A inv ag | OPRM1-D1 ag cf | HTR5A ag counter
Nc1nc(CCl)nc(Nc2ccc3ccccc3c2)n1 | 1 | 2 | -396 | 13 | 80* | -35 | 10 | 13
O=C(Nc1nccs1)c1cnc2sccn2c1=O | -1 | . | . | . | . | . | . | .
C=CCN1N=C(c2ccc(NC(=O)c3ccccc3)cc2)CSC1=O | -1 | -4 | -285 | 3 | 55* | 19 | 1 | -4
CC(C)c1ccc(NC(=O)C2CSC3(C)CCC(=O)N23)cc1 (stereo unspecified) | 2 | -12 | 16 | -1 | -3 | -11 | . | .
N#CCC(=O)N/N=C/c1cn(Cc2ccc(Cl)cc2Cl)c2ccccc12 | -3 | 12 | -103 | 5 | 20* | -6 | 2 | 9
CN(C)C(CNC(=S)Nc1ccc(F)cc1)c1cccnc1 (stereo unspecified) | 2 | -1 | i | 2 | 112* | 9 | -2 | -3
COc1ccc(-c2csc3ncnc(N4CCN(c5ccccc5Cl)CC4)c23)cc1 | -7 | 4 | 6 | -2 | -1 | 14 | . | .
COc1ccc(C(CNC(=O)c2cc(SC)ccc2Cl)N(C)C)cc1 (stereo unspecified) | 0 | 4 | i | 6 | 104* | -18 | 4 | 1
O=C1Nc2ccc(Br)cc2/C1=C/C(=O)c1ccccc1 | 0 | -22 | -80 | 4 | 18* | -17 | 7 | 0
Cc1c(N2CCCCC2)[nH]c2ccccc12 | -5 | . | . | . | . | . | . | .
O=c1ccn(C2CCCO2)c(=O)[nH]1 (stereo unspecified) | -2 | -10 | 11 | -4 | -2 | 17 | . | .
